Results taken from ChEMBL document CHEMBL1155396, “The synthesis and angiotensin converting enzyme (ACE) inhibitory activity of chalcones and their pyrazole derivatives” (Bioorg Med Chem Lett, 2010).

Molecular target: T1, Angiotensin-converting enzyme (Oryctolagus cuniculus, UniProt P12822)
T1 sequence (P12822 whole entry): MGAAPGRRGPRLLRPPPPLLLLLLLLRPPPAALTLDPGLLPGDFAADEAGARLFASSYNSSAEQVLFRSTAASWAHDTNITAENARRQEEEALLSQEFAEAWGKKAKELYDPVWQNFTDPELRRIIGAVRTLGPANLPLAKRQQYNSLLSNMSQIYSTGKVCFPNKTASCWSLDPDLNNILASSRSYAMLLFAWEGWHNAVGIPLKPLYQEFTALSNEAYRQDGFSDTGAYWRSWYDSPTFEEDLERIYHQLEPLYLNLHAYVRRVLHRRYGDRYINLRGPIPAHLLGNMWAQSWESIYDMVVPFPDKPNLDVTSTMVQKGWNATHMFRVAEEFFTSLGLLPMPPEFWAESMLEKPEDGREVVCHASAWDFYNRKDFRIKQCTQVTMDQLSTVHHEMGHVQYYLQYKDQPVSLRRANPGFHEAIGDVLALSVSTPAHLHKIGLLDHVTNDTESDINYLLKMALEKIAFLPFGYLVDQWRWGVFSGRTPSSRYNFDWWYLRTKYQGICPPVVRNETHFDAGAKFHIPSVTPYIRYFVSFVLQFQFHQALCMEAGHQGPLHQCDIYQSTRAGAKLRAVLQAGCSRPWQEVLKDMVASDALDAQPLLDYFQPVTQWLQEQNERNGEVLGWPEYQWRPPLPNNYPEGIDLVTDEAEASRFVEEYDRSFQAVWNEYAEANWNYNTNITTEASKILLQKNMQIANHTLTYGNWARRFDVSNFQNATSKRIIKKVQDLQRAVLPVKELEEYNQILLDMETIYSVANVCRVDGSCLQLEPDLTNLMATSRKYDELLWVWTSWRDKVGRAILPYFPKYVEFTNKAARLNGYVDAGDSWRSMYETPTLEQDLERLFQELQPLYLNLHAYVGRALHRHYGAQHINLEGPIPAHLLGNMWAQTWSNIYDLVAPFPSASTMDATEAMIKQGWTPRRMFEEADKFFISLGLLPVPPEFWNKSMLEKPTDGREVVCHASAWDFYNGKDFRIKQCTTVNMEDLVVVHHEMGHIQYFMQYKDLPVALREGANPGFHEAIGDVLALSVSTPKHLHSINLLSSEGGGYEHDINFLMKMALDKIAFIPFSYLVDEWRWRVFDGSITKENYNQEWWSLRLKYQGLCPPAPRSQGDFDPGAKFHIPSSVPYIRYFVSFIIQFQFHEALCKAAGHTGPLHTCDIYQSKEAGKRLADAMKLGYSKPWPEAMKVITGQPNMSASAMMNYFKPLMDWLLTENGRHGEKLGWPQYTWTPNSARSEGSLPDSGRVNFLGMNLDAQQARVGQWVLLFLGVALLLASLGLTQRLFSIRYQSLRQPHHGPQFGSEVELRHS
Test: (§1) Inhibition of ACE in rabbit lung assessed as decrease in dansylglycine concentration after 5 mins by HPLC analysis
Summary of the method: (§2)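 Rabbit lung ACE, pre-incubated 5 min at 37 °C with compound dissolved in HEPES assay buffer. Reaction started with substrate dansyltriglycine (7.86 mM) plus internal standard dansyl-L-glutamine (0.353 mM), both in the added combined solution. Incubation time was set from a calibration curve. Dansylglycine was quantified by reversed-phase HPLC with UV detection, using isocratic 10 mM NaH₂PO₄ (pH 7)/acetonitrile 88:12. Percent inhibition was taken versus control, with IC50 by nonlinear regression; means of three experiments.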

IC50	SMILES
260 µM	O=c1c(O[C@@H]2O[C@H](CO)[C@H](O)[C@H](O)[C@H]2O)c(-c2ccc(O)cc2)oc2cc(O)cc(O)c12 [TRIFOLIN]
762 µM	COc1ccc(C2CC(c3cc(OC)c(OC)c(OC)c3)=NN2C)cc1O (centres undefined)
246 µM	COc1cc(/C=C/C(=O)c2cc(OC)c(OC)c(OC)c2)ccc1O
674 µM	COc1cc(C2CC(c3cc(OC)c(OC)c(OC)c3)=NN2C)ccc1O (centres undefined)
280 µM	O=c1cc(-c2ccc(O)c(O)c2)oc2cc(O[C@@H]3O[C@H](CO)[C@@H](O)[C@H](O)[C@H]3O)cc(O)c12 [GALUTEOLIN]
213 µM	COc1ccc(C2C[C-](c3cc(OC)c(OC)c(OC)c3)N=[N+]2C)cc1[N+](=O)[O-] (centres undefined)
889 µM	COc1cccc(C2CC(c3cc(OC)c(OC)c(OC)c3)=NN2C)c1 (centres undefined)
805 µM	COc1cc(C2=NN(C)C(c3ccccc3)C2)cc(OC)c1OC (centres undefined)
574 µM	COc1ccc(/C=C/C(=O)c2cc(OC)c(OC)c(OC)c2)cc1
552 µM	COc1cc(C(=O)/C=C/c2ccc([N+](=O)[O-])c(O)c2)cc(OC)c1OC
770 µM	COc1ccc(C2CC(c3cc(OC)c(OC)c(OC)c3)=NN2C)cc1F (centres undefined)
749 µM	COc1ccc(C2CC(c3cc(OC)c(OC)c(OC)c3)=NN2C)cc1N (centres undefined)
338 µM	COc1cc(C(=O)/C=C/c2ccccc2)cc(OC)c1OC
622 µM	COc1cccc(/C=C/C(=O)c2cc(OC)c(OC)c(OC)c2)c1
599 µM	COc1cc([C-]2CC(c3ccc([N+](=O)[O-])c(O)c3)[N+](C)=N2)cc(OC)c1OC (centres undefined)
516 µM	COc1ccc(/C=C/C(=O)c2cc(OC)c(OC)c(OC)c2)cc1[N+](=O)[O-]
435 µM	COc1ccc(C2CC(c3cc(OC)c(OC)c(OC)c3)=NN2C)cc1 (centres undefined)
225 µM	COc1ccc(/C=C/C(=O)c2cc(OC)c(OC)c(OC)c2)cc1O
200 µM	O=C(O)[C@H]1O[C@@H](Oc2c(-c3ccc(O)c(O)c3)oc3cc(O)cc(O)c3c2=O)[C@H](O)[C@@H](O)[C@@H]1O [QUERCETIN GLUCURONIDE]
570 µM	COc1ccc(/C=C/C(=O)c2cc(OC)c(OC)c(OC)c2)cc1F

SMILES	IC50
COc1ccc(/C=C/C(=O)c2cc(OC)c(OC)c(OC)c2)cc1N	219 µM
O=c1cc(-c2ccc(O)cc2)oc2cc(O)cc(O)c12 [APIGENIN]	280 µM
O=c1cc(-c2ccc(O)c(O)c2)oc2cc(O)cc(O)c12 [LUTEOLIN]	290 µM

Molecular target: T2, Angiotensin-converting enzyme (Oryctolagus cuniculus) (UniProt P12822)
T2 sequence (whole entry): T1 sequence (P12822 whole entry)
Test: as §1
Summary of the method: as §2

inhibition	SMILES
Dose-dependent effect	COc1cc(/C=C/C(=O)c2cc(OC)c(OC)c(OC)c2)ccc1O
Dose-dependent effect	COc1cc(C(=O)/C=C/c2ccccc2)cc(OC)c1OC
Dose-dependent effect	COc1ccc(C2CC(c3cc(OC)c(OC)c(OC)c3)=NN2C)cc1 (centres undefined)
Dose-dependent effect	COc1ccc(/C=C/C(=O)c2cc(OC)c(OC)c(OC)c2)cc1O
Dose-dependent effect	COc1ccc(C2CC(c3cc(OC)c(OC)c(OC)c3)=NN2C)cc1[N+](=O)[O-] (centres undefined)

SMILES	inhibition
COc1ccc(/C=C/C(=O)c2cc(OC)c(OC)c(OC)c2)cc1N	Dose-dependent effect
